Experimental data from ChEMBL document CHEMBL4725418, “Design, Synthesis, and Structure-Activity Relationship Studies of Dual Inhibitors of Soluble Epoxide Hydrolase and 5-Lipoxygenase” (J Med Chem, 2020).
The source made the active and inactive calls. The rule behind the calls is not given here.

Key:
Mus musculus = experiment: Anti-inflammatory activity in C57BL/6 mouse model of unilateral ureter obstruction-induced kidney inflammation and fibrosis assessed as reduction in TNFalpha mRNA expression at 3 mg/kg, ip dosed daily for 7 days by real-time qPCR analysis; format: functional, organism-based; conditions: time 7.0 day
In short: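 Mice with unilateral ureter obstruction to induce kidney inflammation and fibrosis, given compound or vehicle intraperitoneally. Ligated (UUO) and contralateral kidneys taken at day 7. Fibrosis read by AZAN and Sirius Red staining, with Sirius Red imaged under bright and polarized light. Macrophages detected by F4/80 staining, quantified as positive area. Col1a1, FN1, TNFα and Ccl2 mRNA measured in whole-kidney homogenates by real-time qRT-PCR normalized to GAPDH.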

[1] = target: T1, Bifunctional epoxide hydrolase 2 (Homo sapiens, UniProt P34913); experiment: Inhibition of human sEH (1 to 555 residues) expressed in Escherichia coli BL21-(DE3) using PHOME substrate incubated for 30 to 45 mins by fluorescence based assay
T1 sequence (P34913 whole entry): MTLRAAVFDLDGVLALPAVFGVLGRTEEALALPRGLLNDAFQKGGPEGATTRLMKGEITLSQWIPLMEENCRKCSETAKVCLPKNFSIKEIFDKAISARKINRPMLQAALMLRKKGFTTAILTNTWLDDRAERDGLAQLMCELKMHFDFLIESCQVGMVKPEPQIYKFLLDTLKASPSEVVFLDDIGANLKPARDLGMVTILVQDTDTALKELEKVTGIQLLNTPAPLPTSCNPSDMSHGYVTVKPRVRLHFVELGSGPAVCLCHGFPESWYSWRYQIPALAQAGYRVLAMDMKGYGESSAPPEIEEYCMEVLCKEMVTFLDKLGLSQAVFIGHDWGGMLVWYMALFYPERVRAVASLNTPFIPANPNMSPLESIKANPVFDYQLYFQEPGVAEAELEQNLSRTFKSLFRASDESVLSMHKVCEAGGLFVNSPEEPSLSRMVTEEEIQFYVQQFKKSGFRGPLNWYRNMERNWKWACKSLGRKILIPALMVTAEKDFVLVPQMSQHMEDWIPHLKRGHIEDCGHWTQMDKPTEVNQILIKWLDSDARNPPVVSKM

[2] = target: T2, Polyunsaturated fatty acid 5-lipoxygenase (Homo sapiens, UniProt P09917); experiment: Inhibition of 5-LOX in human PMNL assessed as reduction in 5-HETE and LTB4 formation pre-incubated for 15 mins before addition of AA and A23187 and measured after 10 mins by HPLC/UV assay
T2 sequence (P09917 whole entry): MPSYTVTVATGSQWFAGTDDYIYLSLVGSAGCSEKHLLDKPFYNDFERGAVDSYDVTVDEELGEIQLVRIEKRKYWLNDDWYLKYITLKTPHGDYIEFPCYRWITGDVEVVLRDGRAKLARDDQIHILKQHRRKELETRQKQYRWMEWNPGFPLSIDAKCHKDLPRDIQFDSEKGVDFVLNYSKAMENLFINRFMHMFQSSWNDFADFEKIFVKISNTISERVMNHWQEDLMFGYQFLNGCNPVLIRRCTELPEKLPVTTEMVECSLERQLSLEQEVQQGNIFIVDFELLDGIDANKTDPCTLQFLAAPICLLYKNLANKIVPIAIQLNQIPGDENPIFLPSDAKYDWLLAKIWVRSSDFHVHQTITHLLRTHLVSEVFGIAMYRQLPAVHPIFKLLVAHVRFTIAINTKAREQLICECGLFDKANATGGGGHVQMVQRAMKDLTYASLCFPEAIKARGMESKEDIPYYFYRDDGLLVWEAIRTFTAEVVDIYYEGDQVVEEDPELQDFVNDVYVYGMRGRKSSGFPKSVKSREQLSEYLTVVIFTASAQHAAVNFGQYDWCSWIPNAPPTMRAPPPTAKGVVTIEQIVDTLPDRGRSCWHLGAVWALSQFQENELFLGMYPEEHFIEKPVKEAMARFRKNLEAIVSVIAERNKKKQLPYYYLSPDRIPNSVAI

[3] = target: T3, Polyunsaturated fatty acid lipoxygenase ALOX15 (Homo sapiens) (UniProt P16050); experiment: Activation of 15-LOX in human PMNL pre-incubated for 15 mins before addition of AA and A23187 and measured after 10 mins by HPLC/UV assay; conditions: filed as activator, time 25.0 min
T3 sequence (whole entry): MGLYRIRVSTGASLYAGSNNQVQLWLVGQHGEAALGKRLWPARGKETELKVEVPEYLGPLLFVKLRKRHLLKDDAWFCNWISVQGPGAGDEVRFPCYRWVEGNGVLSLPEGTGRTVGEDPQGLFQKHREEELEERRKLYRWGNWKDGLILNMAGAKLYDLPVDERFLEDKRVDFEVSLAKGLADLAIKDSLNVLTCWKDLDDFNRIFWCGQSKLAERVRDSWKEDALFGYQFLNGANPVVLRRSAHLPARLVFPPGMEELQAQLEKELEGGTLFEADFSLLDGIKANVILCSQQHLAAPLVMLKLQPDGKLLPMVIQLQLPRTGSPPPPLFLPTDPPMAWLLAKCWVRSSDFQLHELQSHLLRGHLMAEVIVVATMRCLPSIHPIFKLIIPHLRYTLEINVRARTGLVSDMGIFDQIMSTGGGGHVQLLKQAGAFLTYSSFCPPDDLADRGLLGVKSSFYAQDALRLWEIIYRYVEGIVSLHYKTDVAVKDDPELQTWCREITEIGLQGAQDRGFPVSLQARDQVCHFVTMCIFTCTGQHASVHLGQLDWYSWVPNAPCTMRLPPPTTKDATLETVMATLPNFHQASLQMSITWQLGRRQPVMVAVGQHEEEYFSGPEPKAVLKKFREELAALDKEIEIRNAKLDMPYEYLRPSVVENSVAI

Which Activity (Mus musculus) does the source give for `C[C@H](C#Cc1cccc(C(=O)NCCC(c2ccc(F)cc2)c2ccc(F)cc2)c1)N(O)C(N)=O` here?
Its Activity is “Active”.

What about the IC50 [1] of the same compound?
Its IC50 is 1.2 nM.

And the IC50 [2]?
The IC50 was 210 nM.

And the Activity [3]?
Its Activity is “Active”.
